Source: ChEMBL document CHEMBL1671655, “Anidulafungin is fungicidal and exerts a variety of postantifungal effects against Candida albicans, C. glabrata, C. parapsilosis, and C. krusei isolates” (2009)
≈ marks a conversion by molar mass, not a printed value. Calls of active or inactive are those of the source. The calls are words filed in the database; no cut-off is given here. Starred links: 1 amine or outer side, 2 acyl side, 3 side chain; linkers in the order of their positions; H or OH if unused. Positions of bridges follow the written chain, without caps; N, C: chain ends. Non-standard residues stand in square brackets, D forms with d. Residues, ends and D or L forms follow the SMILES beside them. *: point of attachment. pTerphenylCO(4''-OnC5H11) = CCCCCOc1ccc(-c2ccc(-c3ccc(C(=O)*)cc3)cc2)cc1; Orn(4R-OH,5R-OH) = O=C([C@H](C[C@@H](O)[C@@H](O)N[*:3])N[*:1])[*:2]; hTyr(3S-OH,4S-OH) = N[C@H](C(=O)O)[C@H](O)[C@@H](O)c1ccc(O)cc1; Pro(3S-OH,4S-Me) = C[C@H]1CN[C@H](C(=O)O)[C@H]1O; Hyp = O=C(O)[C@@H]1C[C@@H](O)CN1

What was measured:
Candida parapsilosis [1] = test: Increase in susceptibility to SDS in Candida parapsilosis isolate A assessed as cell wall damage at 16 times MIC after 1 hr relative to control; format: functional, organism-based
In short: (§1)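 Cells recovered 8 h after a 1-h drug exposure were grown in YPD with 1% glucose to exponential phase and adjusted to OD599 0.1. Undiluted culture and 10-fold serial dilutions were spotted onto YPD plates containing SDS (0.01 to 0.04%), then incubated 72 h at 30°C. Growth compared with unexposed control cells; triplicate.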

Nakaseomyces glabratus [2] = test: Antifungal activity against Candida glabrata isolate 1 assessed as cell wall damage at 4 times MIC by Transmission electron microscopy; format: functional, organism-based
In short: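 Cells recovered 8 h after a 1-h drug exposure were grown on SDA for 24 h at 35°C. Colonies fixed at 4°C in 0.1 M cacodylate (pH 7.2) with 2% glutaraldehyde and 2% paraformaldehyde, ethanol-dehydrated and embedded in Lowicryl K4M. Thin sections examined by transmission EM.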

Candida albicans [3] = test: Antifungal activity against Candida albicans by NCCLS M27A broth microdilution method; format: functional
Nakaseomyces glabratus [4] = test: Increase in susceptibility to SDS in Candida glabrata isolate 3 assessed as cell wall damage at 4 times MIC after 1 hr relative to control; format: functional, organism-based; in short: as §1
Candida parapsilosis [5] = test: Fungicidal activity against Candida parapsilosis isolate 1 assessed as log reduction in bacterial count at 4 times MIC after 48 hrs by time-kill analysis; format: functional; conditions: Lodderomyces parapsilosis, isolate 1, 48 h
In short: (§2)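 Isolates subcultured twice on SDA, suspended to 0.5 McFarland, giving ~1 x 10^5 to 5 x 10^5 CFU/ml in MOPS-buffered RPMI 1640 (pH 7.0) with or without drug at multiples of MIC (MIC by CLSI M27-A3). Tubes shaken at 35°C with continuous drug. Sampled at 0–48 h, diluted 10-fold and plated on SDA; CFU counted after 48 h at 35°C. Run twice per isolate; means.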

Nakaseomyces glabratus [6] = test: Increase in susceptibility to SDS in Candida glabrata isolate 1 assessed as cell wall damage at MIC after 1 hr relative to control; format: functional, organism-based; in short: as §1
Candida albicans [7] = test: Antifungal activity against Candida albicans isolate S by CLSI M27-A3 broth microdilution method; format: functional
In short: (§3)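 CLSI M27-A3 broth microdilution in RPMI 1640 buffered to pH 7.0 with MOPS. Starting inoculum 0.5 x 10^3 to 2.5 x 10^3 cells/ml, incubated at 35°C. MIC read as the lowest concentration giving >50% growth reduction versus control. Each isolate tested on at least three occasions.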

Nakaseomyces glabratus [8] = test: Fungicidal activity against Candida glabrata isolate 2 assessed as log reduction in bacterial count at 4 times MIC after 48 hrs by time-kill analysis; format: functional; conditions: isolate 2, 48 h; in short: as §2
Pichia kudriavzevii [9] = test: Increase in susceptibility to calcofluor white in Candida krusei isolate ATCC 6258 assessed as cell wall damage at MIC after 1 hr relative to control; format: functional, organism-based
In short: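 Candida given a 1-h anidulafungin pulse in MOPS-buffered RPMI 1640 (pH 7.0) at 35°C, washed three times by centrifugation, and regrown drug-free. Cells collected 8 h later, grown in YPD with 1% glucose to exponential phase, and set to OD599 0.1. Undiluted culture and 10-fold dilutions (4 µl) spotted on YPD plates with calcofluor white, then 30°C for 72 h. Triplicate; compared with no-drug cells.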

Nakaseomyces glabratus [10] = test: Fungicidal activity against Candida glabrata isolate 1 assessed as log reduction in bacterial count at MIC after drug exposure for 1 hr followed by washout measured after 48 hrs in the absence of drug by PAFE study; format: functional
In short: (§4)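 Starting inoculum ~1 x 10^5 to 5 x 10^5 CFU/ml in MOPS-buffered RPMI 1640 (pH 7.0) with drug at multiples of the CLSI M27-A3 MIC. After 1 h at 35°C, cells washed and centrifuged three times at 1,400 x g for 10 min, then resuspended in warm drug-free RPMI. Shaken at 35°C and plated on SDA at 0–48 h; CFU counted after 48 h. Run twice per isolate; means.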

Nakaseomyces glabratus [11] = test: Fungicidal activity against Candida glabrata isolate 1 assessed as log reduction in bacterial count at 16 times MIC after 48 hrs by time-kill analysis; format: functional; conditions: isolate 1, 48 h; in short: as §2
Nakaseomyces glabratus [12] = test: Antifungal activity against Candida glabrata assessed as time period for bacterial regrowth inhibition after 1 hr drug exposure; format: functional
Candida parapsilosis [13] = test: Antifungal activity against Candida parapsilosis isolate A assessed as time period for bacterial growth inhibition at 16 times MIC after 1 hr drug exposure; format: functional
In short: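 Inoculum of about 1 x 10^5 to 5 x 10^5 CFU/ml in MOPS-buffered RPMI (pH 7.0), shaken at 35°C and exposed to drug for 1 h. Cells then washed and centrifuged three times and resuspended in drug-free warm RPMI. Samples plated on SDA at 0, 2, 4, 8, 12, 24 and 48 h, with CFU counted after 48 h at 35°C. Run twice per isolate; values are means.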

Candida albicans [14] = test: Increase in susceptibility to SDS in Candida albicans isolate 1 assessed as cell wall damage at 4 times MIC after 1 hr relative to control; format: functional, organism-based; in short: as §1
Candida albicans [15] = test: Fungicidal activity against Candida albicans isolate 1 assessed as log reduction in bacterial count at 16 times MIC after drug exposure for 1 hr followed by washout measured after 48 hrs in the absence of drug by PAFE study; format: functional; in short: as §4
Candida albicans [16] = test: Fungicidal activity against Candida albicans isolate S assessed as log reduction in bacterial count at MIC after drug exposure for 1 hr followed by washout measured after 48 hrs in the absence of drug by PAFE study; format: functional; in short: as §4
Nakaseomyces glabratus [17] = test: Inhibition of Candida glabrata isolate 1 adherence to human buccal epithelial cells at 4 times MIC after 1 hr by adherence assay relative to control; format: functional, Epithelial cell
In short: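 Candida collected 8 h after a 1-h 4x MIC pulse and washout were grown on SDA for 24 h at 35°C. Buccal epithelial cells were pooled from three donors and washed in PBS. Cells (1 x 10^5/ml) were mixed 1:1 by volume with Candida (1 x 10^6/ml) and shaken 1 h at 37°C. Mixtures were filtered, washed, and Gram-stained, and Candida were counted per 100 epithelial cells. Run in duplicate on ≥2 occasions; Student's t test against unexposed controls.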

Nakaseomyces glabratus [18] = test: Fungicidal activity against Candida glabrata isolate 3 assessed as log reduction in bacterial count at 4 times MIC after 48 hrs by time-kill analysis; format: functional; conditions: isolate 3, 48 h; in short: as §2
Candida albicans [19] = test: Increase in susceptibility to SDS in Candida albicans ATCC 90028 assessed as cell wall damage at 4 times MIC after 1 hr relative to control; format: functional, organism-based; in short: as §1
Pichia kudriavzevii [20] = test: Increase in susceptibility to calcofluor white in Candida krusei isolate ATCC 6258 assessed as cell wall damage at 16 times MIC after 1 hr relative to control; format: functional, organism-based
In short: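 Cells recovered 8 h after a 1-h drug exposure were grown to exponential phase in YPD with 1% glucose and adjusted to OD599 0.1. Undiluted and 10-fold serially diluted cultures were spotted onto YPD plates containing calcofluor white, then incubated at 30°C for 72 h. Growth compared with no-drug control cells; triplicate.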

Candida albicans [21] = test: Antifungal activity against Candida albicans ATCC 90028 by CLSI M27-A3 broth microdilution method; format: functional; in short: as §3
Nakaseomyces glabratus [22] = test: Fungicidal activity against Candida glabrata isolate 1 assessed as log reduction in bacterial count at 16 times MIC after drug exposure for 1 hr followed by washout measured after 48 hrs in the absence of drug by PAFE study; format: functional; in short: as §4

CCCCCOc1ccc(-c2ccc(-c3ccc(C(=O)N[C@H]4C[C@@H](O)[C@@H](O)NC(=O)[C@@H]5[C@@H](O)[C@@H](C)CN5C(=O)[C@H]([C@@H](C)O)NC(=O)[C@H]([C@H](O)[C@@H](O)c5ccc(O)cc5)NC(=O)[C@@H]5C[C@@H](O)CN5C(=O)[C@H]([C@@H](C)O)NC4=O)cc3)cc2)cc1 [ANIDULAFUNGIN] ({pTerphenylCO(4''-OnC5H11)}-[Orn(4R-OH,5R-OH)]T[Hyp][hTyr(3S-OH,4S-OH)]T[Pro(3S-OH,4S-Me)]; lactam 1-C)
Activity (Candida parapsilosis [1]): Active | Activity (Nakaseomyces glabratus [2]): Active | MIC90 (Candida albicans [3]): 0.06 µg/mL (≈ 0.0526 µM) | Activity (Nakaseomyces glabratus [4]): Active | log reduction (Candida parapsilosis [5]): 3.07 log CFU/ml | Activity (Nakaseomyces glabratus [6]): Active | MIC (Candida albicans [7]): 0.008 µg/mL (≈ 0.00702 µM) | log reduction (Nakaseomyces glabratus [8]): 1.87 log CFU/ml | Activity (Pichia kudriavzevii [9]): Active | log reduction (Nakaseomyces glabratus [10]): 0.89 | log reduction (Nakaseomyces glabratus [11]): 3.44 log CFU/ml | Time (Nakaseomyces glabratus [12]): >=12 hr | Time (Candida parapsilosis [13]): 8 h | Activity (Candida albicans [14]): Active | log reduction (Candida albicans [15]): 2.64 | log reduction (Candida albicans [16]): 1.59 log CFU/ml | inhibition (INH) (Nakaseomyces glabratus [17]): 62% | log reduction (Nakaseomyces glabratus [18]): 2.76 log CFU/ml | Activity (Candida albicans [19]): Active | Activity (Pichia kudriavzevii [20]): Active | MIC (Candida albicans [21]): 0.03 µg/mL (≈ 0.0263 µM) | log reduction (Nakaseomyces glabratus [22]): 3.36
